Laboratory results as given in ChEMBL document CHEMBL5661976 (Cancer Res, 2007).
Activity calls are given as the source filed them. No cut-off for these calls is given here.

How the values were obtained:
cells [1] = assay type: functional, cell-based; settings: Homo sapiens, NCI-H1819, 72 h
[2] = Inhibition of recombinant MAPK2/ERK2 (unknown origin); design: species or system Homo sapiens
A549 = test: cells; assay type: functional, cell-based; settings: Homo sapiens, A549, 72 h
[3] = molecular target: Rho-associated protein kinase 2 (Homo sapiens, UniProt O75116); test: Inhibition of recombinant ROCK-II (unknown origin)
Sequence of Rho-associated protein kinase 2 (O75116 whole entry): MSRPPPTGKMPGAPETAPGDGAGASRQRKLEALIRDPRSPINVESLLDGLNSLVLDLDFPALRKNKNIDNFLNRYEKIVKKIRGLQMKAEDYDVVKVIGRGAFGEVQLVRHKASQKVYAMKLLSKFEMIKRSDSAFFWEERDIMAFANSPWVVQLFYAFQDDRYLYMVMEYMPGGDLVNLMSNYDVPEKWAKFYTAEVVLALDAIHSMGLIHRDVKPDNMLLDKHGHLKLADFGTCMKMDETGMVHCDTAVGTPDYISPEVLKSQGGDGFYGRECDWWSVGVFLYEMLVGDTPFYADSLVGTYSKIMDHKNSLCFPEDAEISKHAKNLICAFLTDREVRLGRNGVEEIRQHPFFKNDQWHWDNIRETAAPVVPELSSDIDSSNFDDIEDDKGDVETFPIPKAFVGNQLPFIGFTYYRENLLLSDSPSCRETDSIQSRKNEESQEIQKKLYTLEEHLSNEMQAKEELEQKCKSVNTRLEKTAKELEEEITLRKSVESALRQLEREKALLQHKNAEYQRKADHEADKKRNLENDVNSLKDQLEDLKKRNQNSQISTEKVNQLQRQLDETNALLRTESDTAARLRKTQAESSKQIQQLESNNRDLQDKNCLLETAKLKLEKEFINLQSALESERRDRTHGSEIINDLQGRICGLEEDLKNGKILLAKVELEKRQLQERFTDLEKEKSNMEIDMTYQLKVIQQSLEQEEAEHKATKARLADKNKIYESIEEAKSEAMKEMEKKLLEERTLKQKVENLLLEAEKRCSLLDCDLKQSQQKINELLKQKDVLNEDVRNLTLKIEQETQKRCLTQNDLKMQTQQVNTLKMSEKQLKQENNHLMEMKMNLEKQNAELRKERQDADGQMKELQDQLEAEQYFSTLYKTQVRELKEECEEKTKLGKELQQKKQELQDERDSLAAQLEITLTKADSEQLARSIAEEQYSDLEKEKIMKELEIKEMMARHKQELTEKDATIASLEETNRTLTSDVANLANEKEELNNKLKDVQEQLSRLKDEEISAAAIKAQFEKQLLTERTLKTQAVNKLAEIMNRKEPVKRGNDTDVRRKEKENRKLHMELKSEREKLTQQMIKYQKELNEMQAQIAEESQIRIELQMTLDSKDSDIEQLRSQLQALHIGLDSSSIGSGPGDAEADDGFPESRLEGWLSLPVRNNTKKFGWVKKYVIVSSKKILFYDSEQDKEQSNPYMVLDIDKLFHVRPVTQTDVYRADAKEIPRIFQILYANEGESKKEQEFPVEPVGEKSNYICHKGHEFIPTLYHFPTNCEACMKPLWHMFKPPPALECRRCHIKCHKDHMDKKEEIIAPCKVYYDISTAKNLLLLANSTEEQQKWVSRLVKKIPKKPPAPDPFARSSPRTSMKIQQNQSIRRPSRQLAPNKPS

[4] = molecular target: Mitogen-activated protein kinase 11 (Homo sapiens, UniProt Q15759); test: Inhibition of recombinant SAPK2b/p38beta2 (unknown origin)
Sequence of Mitogen-activated protein kinase 11 (Q15759 whole entry): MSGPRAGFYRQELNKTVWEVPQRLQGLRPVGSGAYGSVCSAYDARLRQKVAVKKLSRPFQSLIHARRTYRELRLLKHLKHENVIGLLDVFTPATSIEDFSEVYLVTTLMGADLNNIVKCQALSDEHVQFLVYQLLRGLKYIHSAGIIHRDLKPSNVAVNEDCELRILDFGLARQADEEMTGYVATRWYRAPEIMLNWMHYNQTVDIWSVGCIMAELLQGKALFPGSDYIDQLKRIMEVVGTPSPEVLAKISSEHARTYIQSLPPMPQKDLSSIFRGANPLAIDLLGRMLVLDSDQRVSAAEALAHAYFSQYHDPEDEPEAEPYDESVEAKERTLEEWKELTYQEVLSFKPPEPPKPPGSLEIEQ

NCI-H3255 [5] = test: cells; assay type: functional, cell-based; settings: Homo sapiens, NCI-H3255, 72 h
[6] = molecular target: Protein kinase C alpha type (Homo sapiens, UniProt P17252); test: Inhibition of recombinant PKCa (unknown origin)
BaF3 [7] = test: cells; assay type: functional, cell-based; settings: Mus musculus, BaF3, 72 h
HCC827 [8] = test: Antiproliferative activity against human HCC827 cells harboring EGFR Del E746_A750 mutant transfected with GFP assessed as inhibition of cell growth incubated for 72 hrs by MTS assay; assay type: functional, cell-based; settings: HCC827, 72 h
How it was run: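 MTS viable-cell assay (bioreduction to soluble formazan, spectrophotometric read) after 72 h drug exposure; cell numbers set empirically.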

cells [9] = assay type: functional, cell-based; settings: Homo sapiens, NCI-H1781, 72 h
HCC827 [10] = test: cells; assay type: functional, cell-based; settings: Homo sapiens, HCC827, 72 h
[11] = molecular target: Serine/threonine-protein kinase Sgk1 (Homo sapiens, UniProt O00141); test: Inhibition of recombinant SGK (unknown origin)
Sequence of Serine/threonine-protein kinase Sgk1 (O00141 whole entry): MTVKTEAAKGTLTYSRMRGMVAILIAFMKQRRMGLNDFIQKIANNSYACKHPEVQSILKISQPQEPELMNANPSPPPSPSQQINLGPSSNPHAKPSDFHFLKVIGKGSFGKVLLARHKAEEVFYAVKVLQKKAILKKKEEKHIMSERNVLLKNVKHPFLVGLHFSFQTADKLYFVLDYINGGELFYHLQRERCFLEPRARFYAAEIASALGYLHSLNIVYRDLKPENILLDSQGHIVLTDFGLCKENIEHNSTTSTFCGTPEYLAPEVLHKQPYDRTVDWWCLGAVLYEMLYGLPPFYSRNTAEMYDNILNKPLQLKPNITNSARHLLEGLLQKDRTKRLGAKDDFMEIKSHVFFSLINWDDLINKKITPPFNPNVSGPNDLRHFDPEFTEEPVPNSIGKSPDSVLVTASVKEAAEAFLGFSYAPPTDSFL

[12] = molecular target: Ribosomal protein S6 kinase alpha-5 (Homo sapiens, UniProt O75582); test: Inhibition of recombinant MSK1 (unknown origin)
Sequence of Ribosomal protein S6 kinase alpha-5 (O75582 whole entry): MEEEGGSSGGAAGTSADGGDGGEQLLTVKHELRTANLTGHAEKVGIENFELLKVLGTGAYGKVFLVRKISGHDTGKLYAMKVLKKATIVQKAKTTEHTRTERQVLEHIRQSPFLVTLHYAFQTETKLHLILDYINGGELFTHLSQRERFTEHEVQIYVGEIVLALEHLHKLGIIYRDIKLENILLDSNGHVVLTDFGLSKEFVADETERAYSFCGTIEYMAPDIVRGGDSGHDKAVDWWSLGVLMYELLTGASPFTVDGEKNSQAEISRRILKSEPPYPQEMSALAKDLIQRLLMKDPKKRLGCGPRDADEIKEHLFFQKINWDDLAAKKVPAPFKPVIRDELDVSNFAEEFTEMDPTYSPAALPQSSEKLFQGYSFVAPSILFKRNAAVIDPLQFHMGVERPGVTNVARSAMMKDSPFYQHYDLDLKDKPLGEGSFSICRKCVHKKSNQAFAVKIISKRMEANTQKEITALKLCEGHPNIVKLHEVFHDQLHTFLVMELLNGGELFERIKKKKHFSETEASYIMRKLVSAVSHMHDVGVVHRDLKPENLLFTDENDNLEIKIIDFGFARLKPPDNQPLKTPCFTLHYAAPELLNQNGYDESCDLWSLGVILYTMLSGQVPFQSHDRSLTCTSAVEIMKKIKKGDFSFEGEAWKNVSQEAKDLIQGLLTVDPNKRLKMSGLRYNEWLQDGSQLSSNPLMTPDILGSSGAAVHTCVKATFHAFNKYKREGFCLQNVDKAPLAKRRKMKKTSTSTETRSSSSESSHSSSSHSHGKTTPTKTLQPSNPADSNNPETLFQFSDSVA

BaF3 [13] = test: cells; assay type: functional, cell-based; settings: Mus musculus, BaF3, 72 h; remark: listed apart in the source
[14] = molecular target: Tyrosine-protein kinase Fes/Fps (Homo sapiens, UniProt P07332); test: Inhibition of recombinant FES (unknown origin)
[15] = molecular target: Mitogen-activated protein kinase 13 (Homo sapiens, UniProt O15264); test: Inhibition of recombinant SAPK4/p38delta (unknown origin)
Sequence of Mitogen-activated protein kinase 13 (O15264 whole entry): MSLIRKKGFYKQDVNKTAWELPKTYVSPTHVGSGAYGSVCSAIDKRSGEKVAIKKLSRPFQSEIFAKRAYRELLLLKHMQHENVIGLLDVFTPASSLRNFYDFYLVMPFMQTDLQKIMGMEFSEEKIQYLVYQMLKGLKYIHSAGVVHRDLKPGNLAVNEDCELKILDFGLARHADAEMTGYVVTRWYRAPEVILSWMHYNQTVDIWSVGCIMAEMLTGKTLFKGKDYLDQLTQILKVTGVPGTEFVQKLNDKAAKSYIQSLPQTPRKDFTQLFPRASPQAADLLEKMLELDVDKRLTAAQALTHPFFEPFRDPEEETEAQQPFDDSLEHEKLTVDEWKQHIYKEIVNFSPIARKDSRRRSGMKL

H322 = test: cells; assay type: functional, cell-based; settings: Homo sapiens, NCI-H322, 72 h
Calu-3 = test: cells; assay type: functional, cell-based; settings: Homo sapiens, Calu-3, 72 h
HCC827 [16] = test: Antitumor activity against human HCC827 cells expressing GFP xenografted in nude mouse assessed as inhibition of tumor growth at 10 mg/kg/day, po and measured thrice weekly; assay type: functional, organism-based
How it was run: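 Nu/nu mice under 2% isoflurane/oxygen inoculated s.c. in lower-right flank with 5 × 10^6 HCC827-GFP or HCC827-Del/T790M cells in 0.2 mL PBS; randomized at mean tumor 400 to 500 mm3. Daily oral gavage 10 mg/kg/d; caliper volume = length × width² × 0.52; body weight monitored daily; ended when control tumors reached 2000 mm3.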

[17] = molecular target: Mitogen-activated protein kinase 14 (Homo sapiens, UniProt Q16539); test: Inhibition of recombinant SAPK2a/p38 (unknown origin)
[18] = molecular target: Dual specificity tyrosine-phosphorylation-regulated kinase 1A (Homo sapiens, UniProt Q13627); test: Inhibition of recombinant DYRK1a (unknown origin)
[19] = molecular target: Receptor tyrosine-protein kinase erbB-3 (Homo sapiens) (UniProt P21860); test: Inhibition of ERBB3 phosphorylation in human HCC827 cells expressing GFP at 1 to 10000 nmol/L incubated for 12 hrs by Western blotting analysis; assay type: cell-based; settings: dose 1-10000 nmol/L
[20] = molecular target: Ribosomal protein S6 kinase alpha-1 (Homo sapiens, UniProt Q15418); test: Inhibition of recombinant MAPKAP-K1a (unknown origin)
Sequence of Ribosomal protein S6 kinase alpha-1 (Q15418 whole entry): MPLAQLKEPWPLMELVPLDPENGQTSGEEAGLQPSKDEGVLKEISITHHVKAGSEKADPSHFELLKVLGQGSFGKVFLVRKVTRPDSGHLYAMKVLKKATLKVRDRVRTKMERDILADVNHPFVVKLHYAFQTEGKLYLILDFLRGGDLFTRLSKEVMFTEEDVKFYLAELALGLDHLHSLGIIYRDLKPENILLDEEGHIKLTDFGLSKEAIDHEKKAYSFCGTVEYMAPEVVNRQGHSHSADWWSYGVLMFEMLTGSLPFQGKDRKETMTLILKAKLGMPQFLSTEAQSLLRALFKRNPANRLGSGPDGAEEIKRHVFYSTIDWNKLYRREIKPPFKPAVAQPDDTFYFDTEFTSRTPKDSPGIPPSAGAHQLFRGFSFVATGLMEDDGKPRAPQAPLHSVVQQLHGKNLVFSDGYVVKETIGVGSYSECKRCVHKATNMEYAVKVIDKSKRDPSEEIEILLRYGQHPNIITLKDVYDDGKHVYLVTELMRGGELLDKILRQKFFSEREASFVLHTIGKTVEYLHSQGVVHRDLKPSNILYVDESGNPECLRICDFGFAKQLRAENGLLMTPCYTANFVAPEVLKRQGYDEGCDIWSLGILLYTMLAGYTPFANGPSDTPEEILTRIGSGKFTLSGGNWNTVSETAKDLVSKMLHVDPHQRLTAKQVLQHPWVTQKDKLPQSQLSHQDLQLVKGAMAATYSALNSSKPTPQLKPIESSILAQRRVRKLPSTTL

NIH3T3 [21] = settings: Mus musculus, dose 1-10000 nmol/L, time 6.25 hrs
[22] = molecular target: MAP kinase-activated protein kinase 2 (Homo sapiens, UniProt P49137); test: Inhibition of recombinant MAPKAP-K2 (unknown origin)
Sequence of MAP kinase-activated protein kinase 2 (P49137 whole entry): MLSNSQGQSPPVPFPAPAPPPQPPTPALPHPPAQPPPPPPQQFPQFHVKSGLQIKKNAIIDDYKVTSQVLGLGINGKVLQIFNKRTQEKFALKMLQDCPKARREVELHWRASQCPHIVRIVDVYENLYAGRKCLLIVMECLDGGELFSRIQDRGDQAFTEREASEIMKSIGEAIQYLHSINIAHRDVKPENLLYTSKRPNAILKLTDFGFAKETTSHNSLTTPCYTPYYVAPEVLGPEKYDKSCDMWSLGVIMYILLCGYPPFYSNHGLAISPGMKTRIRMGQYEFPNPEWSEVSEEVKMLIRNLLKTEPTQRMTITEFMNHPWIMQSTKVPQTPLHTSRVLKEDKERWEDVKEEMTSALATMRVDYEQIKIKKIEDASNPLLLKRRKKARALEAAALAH

[23] = Inhibition of recombinant PKB delta ph mutant (unknown origin); design: species or system Homo sapiens
cells [24] = assay type: functional, cell-based; settings: Homo sapiens, NCI-H820, 72 h
NCI-H3255GR = test: Induction of apoptosis in human NCI-H3255GR cells assessed as increase in cleavage of PARP at 1 micromol/L incubated for 72 hrs by Western blotting analysis; assay type: functional, cell-based; settings: dose 1.0 µmol/L
[25] = molecular target: cAMP-dependent protein kinase (PKA) (Homo sapiens, UniProt P22694+P17612+P22612); test: Inhibition of recombinant PKA (unknown origin); assay type: protein assay
[26] = molecular target: Tyrosine-protein kinase CSK (Homo sapiens, UniProt P41240); test: Inhibition of recombinant CSK (unknown origin)
NIH3T3 [27] = settings: Mus musculus, dose 1-10000 nmol/L, time 6.25 hrs; remark: listed apart in the source
[28] = molecular target: AMP-activated protein kinase, AMPK; test: Inhibition of recombinant AMPK (unknown origin); assay type: protein-complex assay, Homo sapiens
[29] = molecular target: Cyclin-dependent kinase 4/cyclin D (Homo sapiens, UniProt P11802); test: Inhibition of recombinant CDK4/Cyclin D (unknown origin); assay type: protein-complex assay
HCC827 [30] = test: cells; assay type: functional, cell-based; settings: Homo sapiens, HCC827, 72 h; remark: listed apart in the source
BaF3 [31] = test: cells; assay type: functional, cell-based; settings: Mus musculus, BaF3, 72 h; remark: listed apart in the source
[32] = molecular target: Serine/threonine-protein kinase Chk1 (Homo sapiens, UniProt O14757); test: Inhibition of recombinant CHK1 (unknown origin)
Sequence of Serine/threonine-protein kinase Chk1 (O14757 whole entry): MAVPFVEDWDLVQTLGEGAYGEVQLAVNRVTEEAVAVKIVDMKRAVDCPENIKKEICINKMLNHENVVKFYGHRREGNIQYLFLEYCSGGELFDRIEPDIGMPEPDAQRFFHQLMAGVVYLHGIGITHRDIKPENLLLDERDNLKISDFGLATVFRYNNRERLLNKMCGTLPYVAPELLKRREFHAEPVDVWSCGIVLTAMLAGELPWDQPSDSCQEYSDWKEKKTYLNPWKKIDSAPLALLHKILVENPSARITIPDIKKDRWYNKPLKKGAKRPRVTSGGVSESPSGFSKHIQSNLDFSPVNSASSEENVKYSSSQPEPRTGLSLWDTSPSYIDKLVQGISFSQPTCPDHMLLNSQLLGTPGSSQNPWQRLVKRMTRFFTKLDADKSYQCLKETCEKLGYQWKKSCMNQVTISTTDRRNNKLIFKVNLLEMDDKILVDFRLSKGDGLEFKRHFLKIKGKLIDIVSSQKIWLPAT

NCI-H3255 [33] = test: cells; assay type: functional, cell-based; settings: Homo sapiens, NCI-H3255, 72 h; remark: listed apart in the source
BaF3 [34] = test: cells; assay type: functional, cell-based; settings: Mus musculus, BaF3, 72 h; remark: listed apart in the source
BaF3 [35] = test: cells; assay type: functional, cell-based; settings: Mus musculus, BaF3, 72 h; remark: listed apart in the source
NCI-H3255 [36] = test: cells; assay type: functional, cell-based; settings: Homo sapiens, NCI-H3255, 72 h; remark: listed apart in the source

IC50 (cells [1]): 29 nM
IC50 [2]: > 10000 nM
IC50 (A549): > 10000 nM
IC50 [3]: > 10000 nM
IC50 [4]: > 10000 nM
IC50 (NCI-H3255 [5]): 1570 nM
IC50 [6]: > 10000 nM
IC50 (BaF3 [7]): < 1 nM
IC50 (HCC827 [8]): 2 nM
IC50 (cells [9]): 275 nM
IC50 (HCC827 [10]): 2 nM
IC50 [11]: > 10000 nM
IC50 [12]: > 10000 nM
IC50 (BaF3 [13]): 2 nM
IC50 [14]: > 40000 nM
IC50 [15]: > 10000 nM
IC50 (H322): > 10000 nM
IC50 (Calu-3): 63 nM
IC50 [17]: > 10000 nM
IC50 [18]: > 10000 nM
inhibition [19]: Active
IC50 [20]: > 10000 nM
IC50 [22]: > 10000 nM
IC50 [23]: > 10000 nM
IC50 (cells [24]): 930 nM
IC50 [25]: > 40000 nM
IC50 [26]: > 10000 nM
IC50 [28]: > 10000 nM
IC50 [29]: > 40000 nM
IC50 (HCC827 [30]): 2 nM
IC50 (BaF3 [31]): 270 nM
IC50 [32]: > 10000 nM
IC50 (NCI-H3255 [33]): 7 nM
IC50 (BaF3 [34]): 1.6 nM
IC50 (BaF3 [35]): 230 nM
IC50 (NCI-H3255 [36]): 7 nM
SMILES: COc1cc2ncnc(Nc3ccc(F)c(Cl)c3)c2cc1NC(=O)/C=C/CN1CCCCC1 [DACOMITINIB ANHYDROUS]
Activity (HCC827 [16]): Active
inhibition (NIH3T3 [21]): Active
Activity (NCI-H3255GR): Active
inhibition (NIH3T3 [27]): Active
